According to ChEMBL document CHEMBL4819122, “Novel 4-(piperazin-1-yl)quinolin-2(1H)-one bearing thiazoles with antiproliferative activity through VEGFR-2-TK inhibition” (Bioorg Med Chem, 2021):
Active and inactive are the calls of the source. The rule behind the calls is not given here.

How the values were obtained:
[1] = test system: HL-60; assay: Cytotoxicity against human HL60 assessed as growth inhibition at 10 uM by NCI protocol relative to control; type: functional; conditions: read-out: GI
Summary of the method: (§1)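 Run by NCI as a single-dose screen at 10 μM across the sixty-cell-line panel, which covers nine human tumour tissue types. The read-out is percent growth inhibition of treated cells relative to untreated cells.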

[2] = test system: MOLT-4; assay: Cytotoxicity against human MOLT-4 assessed as growth inhibition at 10 uM by NCI protocol relative to control; type: functional; conditions: read-out: GI; summary of the method: as §1
[3] = test system: SR; assay: Cytotoxicity against human SR assessed as growth inhibition at 10 uM by NCI protocol relative to control; type: functional; conditions: read-out: GI
Summary of the method: (§2)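 Run by the NCI under its standard protocol: one dose of 10 μM against a sixty-line panel from nine human tumour tissues. Result given as percent growth inhibition of treated cells relative to untreated cells.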

[4] = test system: A549; assay: Cytotoxicity against human A549 assessed as growth inhibition at 10 uM by NCI protocol relative to control; type: functional; conditions: read-out: GI; summary of the method: as §1
[5] = test system: EKVX; assay: Cytotoxicity against human EKVX assessed as growth inhibition at 10 uM by NCI protocol relative to control; type: functional; conditions: read-out: GI; summary of the method: as §1
[6] = test system: HOP-92; assay: Cytotoxicity against human HOP-92 assessed as growth inhibition at 10 uM by NCI protocol relative to control; type: functional; conditions: read-out: GI; summary of the method: as §1
[7] = test system: NCI-H226; assay: Cytotoxicity against human NCI-H226 assessed as growth inhibition at 10 uM by NCI protocol relative to control; type: functional; conditions: read-out: GI; summary of the method: as §1
[8] = test system: NCI-H23; assay: Cytotoxicity against human NCI-H23 assessed as growth inhibition at 10 uM by NCI protocol relative to control; type: functional; conditions: read-out: GI; summary of the method: as §1
[9] = test system: NCI-H322M; assay: Cytotoxicity against human NCI-H322M assessed as growth inhibition at 10 uM by NCI protocol relative to control; type: functional; conditions: read-out: GI; summary of the method: as §1
[10] = test system: NCI-H522; assay: Cytotoxicity against human NCI-H522 assessed as growth inhibition at 10 uM by NCI protocol relative to control; type: functional; conditions: read-out: GI; summary of the method: as §1
[11] = test system: COLO 205; assay: Cytotoxicity against human COLO 205 assessed as growth inhibition at 10 uM by NCI protocol relative to control; type: functional; conditions: read-out: GI; summary of the method: as §1
[12] = test system: HCC 2998; assay: Cytotoxicity against human HCC-2998 assessed as growth inhibition at 10 uM by NCI protocol relative to control; type: functional; conditions: read-out: GI; summary of the method: as §1
[13] = test system: HCT-116; assay: Cytotoxicity against human HCT-116 assessed as growth inhibition at 10 uM by NCI protocol relative to control; type: functional; conditions: read-out: GI; summary of the method: as §1
[14] = test system: HCT-15; assay: Cytotoxicity against human HCT-15 assessed as growth inhibition at 10 uM by NCI protocol relative to control; type: functional; conditions: read-out: GI; summary of the method: as §1
[15] = test system: HT-29; assay: Cytotoxicity against human HT29 assessed as growth inhibition at 10 uM by NCI protocol relative to control; type: functional; conditions: read-out: GI; summary of the method: as §1
[16] = test system: KM12; assay: Cytotoxicity against human KM12 assessed as growth inhibition at 10 uM by NCI protocol relative to control; type: functional; conditions: read-out: GI; summary of the method: as §1
[17] = test system: SW-620; assay: Cytotoxicity against human SW-620 assessed as growth inhibition at 10 uM by NCI protocol relative to control; type: functional; conditions: read-out: GI; summary of the method: as §2
[18] = test system: SF-295; assay: Cytotoxicity against human SF-295 assessed as growth inhibition at 10 uM by NCI protocol relative to control; type: functional; conditions: read-out: GI; summary of the method: as §1
[19] = test system: SF-539; assay: Cytotoxicity against human […] assessed as growth inhibition at 10 uM by NCI protocol relative to control; type: functional; conditions: read-out: GI; summary of the method: as §1
[20] = test system: SNB-19; assay: Cytotoxicity against human SNB-19 assessed as growth inhibition at 10 uM by NCI protocol relative to control; type: functional; conditions: read-out: GI; summary of the method: as §2
[21] = test system: SNB-75; assay: Cytotoxicity against human SNB-75 assessed as growth inhibition at 10 uM by NCI protocol relative to control; type: functional; conditions: read-out: GI; summary of the method: as §2
[22] = test system: U-251; assay: Cytotoxicity against human U251 assessed as growth inhibition at 10 uM by NCI protocol relative to control; type: functional; conditions: read-out: GI; summary of the method: as §2
[23] = test system: M14; assay: Cytotoxicity against human M14 assessed as growth inhibition at 10 uM by NCI protocol relative to control; type: functional; conditions: read-out: GI; summary of the method: as §1
[24] = test system: MDA-MB-435; assay: Cytotoxicity against human MDA-MB-435 assessed as growth inhibition at 10 uM by NCI protocol relative to control; type: functional, cell-based; summary of the method: as §1
[25] = test system: SK-MEL-28; assay: Cytotoxicity against human SK-MEL-28 assessed as growth inhibition at 10 uM by NCI protocol relative to control; type: functional; conditions: read-out: GI; summary of the method: as §1
[26] = test system: SK-MEL-5; assay: Cytotoxicity against human SK-MEL-5 assessed as growth inhibition at 10 uM by NCI protocol relative to control; type: functional; conditions: read-out: GI; summary of the method: as §1
[27] = test system: UACC-62; assay: Cytotoxicity against human UACC-62 assessed as growth inhibition at 10 uM by NCI protocol relative to control; type: functional; conditions: read-out: GI; summary of the method: as §2
[28] = test system: IGROV-1; assay: Cytotoxicity against human IGROVI assessed as growth inhibition at 10 uM by NCI protocol relative to control; type: functional; conditions: read-out: GI; summary of the method: as §1
[29] = test system: OVCAR-3; assay: Cytotoxicity against human OVCAR-3 assessed as growth inhibition at 10 uM by NCI protocol relative to control; type: functional; conditions: read-out: GI; summary of the method: as §1
[30] = test system: OVCAR-4; assay: Cytotoxicity against human OVCAR-4 assessed as growth inhibition at 10 uM by NCI protocol relative to control; type: functional; conditions: read-out: GI; summary of the method: as §1
[31] = test system: OVCAR-8; assay: Cytotoxicity against human OVCAR-8 assessed as growth inhibition at 10 uM by NCI protocol relative to control; type: functional; conditions: read-out: GI; summary of the method: as §1
[32] = test system: SK-OV-3; assay: Cytotoxicity against human SK-OV-3 assessed as growth inhibition at 10 uM by NCI protocol relative to control; type: functional; conditions: read-out: GI; summary of the method: as §1
[33] = test system: 786-0; assay: Cytotoxicity against human 786-0 assessed as growth inhibition at 10 uM by NCI protocol relative to control; type: functional; conditions: read-out: GI; summary of the method: as §1
[34] = test system: A498; assay: Cytotoxicity against human A498 assessed as growth inhibition at 10 uM by NCI protocol relative to control; type: functional; conditions: read-out: GI; summary of the method: as §1
[35] = test system: CAKI-1; assay: Cytotoxicity against human Caki1 assessed as growth inhibition at 10 uM by NCI protocol relative to control; type: functional; conditions: read-out: GI; summary of the method: as §1
[36] = test system: RXF 393; assay: Cytotoxicity against human RXF 393 assessed as growth inhibition at 10 uM by NCI protocol relative to control; type: functional; conditions: read-out: GI; summary of the method: as §1
[37] = test system: UO-31; assay: Cytotoxicity against human UO31 assessed as growth inhibition at 10 uM by NCI protocol relative to control; type: functional; conditions: read-out: GI; summary of the method: as §2
[38] = test system: DU-145; assay: Cytotoxicity against human DU-145 assessed as growth inhibition at 10 uM by NCI protocol relative to control; type: functional; conditions: read-out: GI; summary of the method: as §1
[39] = test system: MCF7; assay: Cytotoxicity against human MCF7 assessed as growth inhibition at 10 uM by NCI protocol relative to control; type: functional; conditions: read-out: GI; summary of the method: as §1
[40] = test system: BT-549; assay: Cytotoxicity against human BT-549 assessed as growth inhibition at 10 uM by NCI protocol relative to control; type: functional; conditions: read-out: GI; summary of the method: as §1
[41] = test system: MDA-MB-468; assay: Cytotoxicity against human MDA-MB-468 assessed as growth inhibition at 10 uM by NCI protocol relative to control; type: functional; conditions: read-out: GI; summary of the method: as §1
[42] = test system: T47D; assay: Cytotoxicity against human T47D cells assessed as reduction in cell viability after 3 hrs by MTT assay

O=C(CN1CCN(c2cc(=O)[nH]c3ccc(F)cc23)CC1)Nc1nc(-c2ccc(Cl)cc2)cs1
inhibition of growth at 10 µM [1]: 38.3%
inhibition of growth at 10 µM [2]: 52.8%
inhibition of growth at 10 µM [3]: 29.1%
inhibition of growth at 10 µM [4]: 44.4%
inhibition of growth at 10 µM [5]: 43.3%
inhibition of growth at 10 µM [6]: 29.7%
inhibition of growth at 10 µM [7]: 12.6%
inhibition of growth at 10 µM [8]: 28.8%
inhibition of growth at 10 µM [9]: 21.3%
inhibition of growth at 10 µM [10]: 25.9%
inhibition of growth at 10 µM [11]: 14.5%
inhibition of growth at 10 µM [12]: 30.9%
inhibition of growth at 10 µM [13]: 48%
inhibition of growth at 10 µM [14]: 34.9%
inhibition of growth at 10 µM [15]: 25.6%
inhibition of growth at 10 µM [16]: 30.1%
inhibition of growth at 10 µM [17]: 41.2%
inhibition of growth at 10 µM [18]: 20.4%
inhibition of growth at 10 µM [19]: 30.5%
inhibition of growth at 10 µM [20]: 30.8%
inhibition of growth at 10 µM [21]: 46.2%
inhibition of growth at 10 µM [22]: 37.3%
inhibition of growth at 10 µM [23]: 30.6%
growth inhibition (GI) [24]: inactive
inhibition of growth at 10 µM [25]: 17.3%
inhibition of growth at 10 µM [26]: 34.6%
inhibition of growth at 10 µM [27]: 32%
inhibition of growth at 10 µM [28]: 50.8%
inhibition of growth at 10 µM [29]: 16.9%
inhibition of growth at 10 µM [30]: 39.1%
inhibition of growth at 10 µM [31]: 24%
inhibition of growth at 10 µM [32]: 11.9%
inhibition of growth at 10 µM [33]: 32.8%
inhibition of growth at 10 µM [34]: 60.5%
inhibition of growth at 10 µM [35]: 55.5%
inhibition of growth at 10 µM [36]: 37.6%
inhibition of growth at 10 µM [37]: 38%
inhibition of growth at 10 µM [38]: 41.1%
inhibition of growth at 10 µM [39]: 39.7%
inhibition of growth at 10 µM [40]: 27.5%
inhibition of growth at 10 µM [41]: 51.4%
IC50 [42]: 2730 nM
